This passage reports Activity results from ChEMBL document CHEMBL3272318, “Antimalarials. 8. Synthesis of amino ethers as candidate antimalarials” (J Med Chem, 1976).

Active and inactive are the calls of the source. The rule behind the calls is not given here.

The subject of one data set is Plasmodium berghei. Nature of the data set: Antimalarial activity against blood schizont stage of Plasmodium berghei infected in mouse at 640 mg/kg. On the set-up: dose 640 mg/kg. It is filed as functional, organism-based.
The species named for the next data set is Mus musculus. Nature of the data set: Toxicity in mouse infected with blood schizont stage of Plasmodium berghei. Type of data set: organism-based. To be noted: in vivo.
In a further data set the test system is Plasmodium gallinaceum. Nature of the data set: Antimalarial activity against sporozoite stage of Plasmodium gallinaceum infected in chick at 480 mg/kg. Type of data set: functional, organism-based. Also noted: dose 480 mg/kg. Put shortly: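 Prophylactic screen run at the Rane Laboratory (University of Miami) in chicks infected with Plasmodium gallinaceum. Compounds were tested at doses up to 480 mg/kg.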

Turning to `CC1(C2CCN(C(=O)O)CC2)OC1c1ccc(Cl)cc1` (stereo unspecified), the outcome in the data set with Plasmodium berghei and in the data set with Plasmodium gallinaceum was inactive. In addition, the Activity result in the data set filed under Mus musculus was “Toxic”.
Turning to `COC(CC1CCNCC1)c1ccc(Cl)cc1.Cl` (stereo unspecified), the result in the data set with Plasmodium berghei and with Plasmodium gallinaceum was inactive. Moreover, in the data set listed under Mus musculus, the Activity result is recorded as “Toxic”.
On to `CC(C)(Br)C(=O)c1ccc(-c2ccc(Cl)cc2)cc1`, for which the result with Plasmodium berghei and in the data set with Plasmodium gallinaceum was inactive. Also, the Activity entry in the data set listed under Mus musculus was “Toxic”.
As to `CCC(Cc1ccc(Cl)cc1)(OC)C1CCCNC1.O=C(O)CCC(=O)O` (stereo unspecified), the result with Plasmodium berghei and with Plasmodium gallinaceum was inactive. Moreover, in the data set listed under Mus musculus, the Activity entry was “Toxic”.
Take `CCOC(C)(Cc1ccc(Cl)cc1)C1CCNCC1.Cl` (stereo unspecified): the result with Plasmodium berghei and in the data set with Plasmodium gallinaceum was inactive. Besides, the Activity entry in the data set listed under Mus musculus was “Toxic”.
As for `CCOC(c1ccc(Cl)cc1)C(C)C1CCNCC1.O=C(O)CCC(=O)O` (stereo unspecified), the result in the data set on Plasmodium berghei and in the data set on Plasmodium gallinaceum was inactive. Also, the Activity result in the data set filed under Mus musculus is recorded as “Toxic”.
On to `CN1CCC(C2(C)OC2c2ccc(Cl)cc2)CC1.Cc1ccc(S(=O)(=O)O)cc1` (stereo unspecified), for which the result in the data set on Plasmodium berghei and with Plasmodium gallinaceum was inactive. Moreover, the Activity entry in the data set filed under Mus musculus is reported as “Toxic”.
Consider `CC(C)(Br)C(=O)c1ccc(Cl)cc1`, for which the result in the data set with Plasmodium berghei and in the data set with Plasmodium gallinaceum was inactive. In the data set listed under Mus musculus, the Activity result was “Toxic”.
For the compound `CCOC(C)(CC1CCNCC1)c1ccc(Cl)cc1` (stereo unspecified), the result in the data set on Plasmodium berghei and in the data set with Plasmodium gallinaceum was inactive. In the data set listed under Mus musculus, the Activity entry is “Toxic”.
For `CCC(CC1CCCNC1)(OC)c1ccc(Cl)cc1` (stereo unspecified), the outcome with Plasmodium berghei and in the data set on Plasmodium gallinaceum was inactive. Further, the Activity result in the data set filed under Mus musculus is “Toxic”.
`CCC(CC1CCNCC1)(OC)c1ccc(Cl)cc1` (stereo unspecified): the result in the data set on Plasmodium berghei and with Plasmodium gallinaceum was inactive. In the data set filed under Mus musculus, the Activity entry is recorded as “Toxic”.
On to `COC(c1ccc(Cl)cc1)C(C)C1CCNCC1.Cl` (stereo unspecified), for which the outcome with Plasmodium berghei and in the data set with Plasmodium gallinaceum was inactive. Moreover, the Activity result in the data set filed under Mus musculus is “Toxic”.
